STAT1 activator = STAT1 signaling activators, primary screen, cell-based, HTS, luciferase reporter | activation (% of control), % at 5.5 µM | NIH 3T3 STAT1-luciferase reporter, IFN-gamma, luminescence; 100% = IFN-gamma alone, no compound | 200,000 tested, 2.6% active;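 active means activation above the screen-wide mean activation plus 3 SD, cut at about 130% in these data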;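 further: raw ratio to IFN-gamma control signal so 100% means no change and 0% no light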
STAT3 activator = IL-6 driven STAT3 reporter potentiators, primary screen, U3A cells, luciferase, luminescence, MLSCN library; AID 871, 2007; 190,000 tested, 0.91% active; activation (% of control), % at 5.6 µM; IL-6 STAT3-luciferase reporter; 100% = signal with IL-6 EC80 alone;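 active means activation above the screen-wide mean of compound activation plus 3 SD, cut at about 130% in these data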;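 further: 0% = background luminescence of wells with medium and substrate only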
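Material: STAT3-luciferase reporter U3A cells. Controls: IL-6-treated wells, 100% activation. Read-out: % activation versus median of IL-6-stimulated wells. Probe or stimulus: IL-6 stimulus at 33 ng/mL final. Timing: compound 1 h, then IL-6 6 h at 37 °C. Signal: reporter luminescence signal.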
STAT1 blocker = STAT1 signaling inhibitors, primary screen, cell-based, HTS, luciferase reporter. NIH 3T3 STAT1-luciferase reporter, IFN-gamma, luminescence. inhibition, % at 5.5 µM. 200,000 tested, 0.35% active. AID 920, 2007;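 active means inhibition above a set limit, the mean inhibition across all tested compounds plus 3 SD, cut at about 34% in these data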;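 further: 0% = IFN-gamma with DMSO and 100% = IFN-gamma with 300 µM nifuroxazide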
APP 5'UTR act = activators of APP 5'UTR luciferase reporter, primary screen, SH-SY5Y cells; SH-SY5Y APP 5'UTR luciferase reporter, luminescence; zero percent = DMSO vehicle wells; activation, % at 2 µM; 190,000 tested, 1% active;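 active means activation above a set limit, based on mean plus 3 SD of controls, cut at about 140% in these data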
STAT3 inh = IL-6 driven STAT3 reporter inhibitors, primary screen, U3A cells, luciferase, luminescence, MLSCN library. IL-6 STAT3-luciferase reporter; host cell line lacks STAT1. inhibition, % at 5.5 µM. 190,000 tested, 0.89% active;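 active means inhibition above the mean inhibition across all screened compounds plus 3 SD, cut at about 44% in these data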;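 further: 0% = DMSO only wells and 100% = 100 µM nifuroxazide control wells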
NF-kB expr up = activators of NF-kB expression in neurons, primary screen, cell-based, HTS. human neuronal cells, NF-kB reporter expression; active compounds read high. fold change at 12.5 µM. 190,000 tested, 1.6% active; in the data active means fold change above about 3.3
STAT1 act conf = STAT1 signaling activators, confirmation, cell-based, HTS, luciferase reporter; shares compounds with STAT1 activator; NIH 3T3 STAT1-luciferase reporter, IFN-gamma potentiation, luminescence; 100% = IFN-gamma EC80 alone, no compound; activation (% of control), % at 5.7 µM; 1,200 tested, 97% active; AID 1262, 2008;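 active means activation above a set limit carried over from the earlier primary STAT1 screen, cut at about 140% in these data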;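 further: simple ratio to median IFN-gamma plus DMSO wells so 0% means no light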
NFkB act = NF-kB reporter activators, TNF-alpha stimulated, counter-screen for STAT1 activator project, cell-based, HEK293T, luciferase luminescence; shares compounds with STAT1 activator; 100% = TNF-alpha with vehicle only; activation (% of control), % at 5.7 µM; 1,200 tested, 43% active; AID 1306, 2008;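 active means activation above the mean of solvent-only control wells plus 3 SD, set per campaign, cut at about 130% in these data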;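 further: TNF-alpha given at a submaximal dose yielding about 80% of full reporter signal; values are well signal over median control so 100% means no change and 0% no light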
STAT3 act STAT1c = STAT3 reporter activation by STAT1 hits, confirmation, counter-screen for STAT1 activator project, U3A cells, luciferase, luminescence; activation (% of control), % at 5.7 µM; AID 1316, 2008; shares compounds with STAT1 activator; 1,200 tested, 46% active; IL-6; cells lack STAT1; 100 = IL-6 alone, no compound effect;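 active means activation above the solvent-only control well mean plus 3 SD, set per plate batch, cut at about 110% in these data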;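 further: 0% = no luminescence and 100% = median IL-6 plus DMSO wells; higher means more STAT3 reporter activation so hits are non-selective activators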
Starred values were filed as active, the others as inactive. Sampled rows, rich in hits. Any-hit rate of the full collection: about 4.9%.

Results for CC(C)(C)N1C(=O)c2ccc(C(=O)Nc3nccs3)cc2C1=O ?
STAT1 activator: 154*; STAT3 activator: 84; STAT1 blocker: -59; APP 5'UTR act: -11; STAT3 inh: 21; NF-kB expr up: 2; STAT1 act conf: 174*; NFkB act: 126; STAT3 act STAT1c: 117*

What do the screens show for `CCC(C)(C)C1CCc2c(sc(NC(=O)c3cccs3)c2C(N)=O)C1` (configuration not stated)?
STAT1 activator: 85; STAT3 activator: 93; STAT1 blocker: 16; APP 5'UTR act: 20; STAT3 inh: 10; NF-kB expr up: 1.2

Results for CS(=O)(=O)N(CC(=O)N1CCCC1)Cc1ccc(Cl)cc1 ?
STAT1 activator: 106; STAT3 activator: 106; STAT1 blocker: -7; APP 5'UTR act: -8; STAT3 inh: -4; NF-kB expr up: 0.92

Results for O=C(CSc1cccc(C(F)(F)F)c1)Nc1cc(S(=O)(=O)N2CCCC2)ccc1Cl ?
STAT1 activator: 104; STAT3 activator: 100; STAT1 blocker: -5; APP 5'UTR act: 14; STAT3 inh: -3; NF-kB expr up: 0.8

What do the screens show for `c1ccc2c(c1)oc1c(Nc3ccc(CN4CCOCC4)cc3)ncnc12`?
STAT1 activator: 158*; STAT3 activator: 103; STAT1 blocker: -63; APP 5'UTR act: 187*; STAT3 inh: 0; NF-kB expr up: 0.41; STAT1 act conf: 207*; NFkB act: 135*; STAT3 act STAT1c: 115*

How did CCOc1ccc(-c2cc(C(=O)NN=C3CCN(C)CC3)[nH]n2)cc1 do in these assays?
STAT1 activator: 104; STAT3 activator: 95; STAT1 blocker: -2; APP 5'UTR act: -2; STAT3 inh: 11; NF-kB expr up: 1.2

Results for CC(=O)c1ccc(NC(=O)c2ccc(C)c(Br)c2)cc1 ?
STAT1 activator: 156*; STAT3 activator: 96; STAT1 blocker: -63; APP 5'UTR act: 203*; STAT3 inh: 7; NF-kB expr up: 4*; STAT1 act conf: 198*; NFkB act: 140*; STAT3 act STAT1c: 101

How did O=C(NC1=NCCS1)c1sc2cc(F)ccc2c1Cl do in these assays?
STAT1 activator: 172*; STAT3 activator: 117; STAT1 blocker: -79; APP 5'UTR act: 86; STAT3 inh: -13; NF-kB expr up: 4.8*; STAT1 act conf: 209*; NFkB act: 131; STAT3 act STAT1c: 150*

Results for Brc1ccc(NC2=Nc3ccccc3CC2)cc1 ?
STAT1 activator: 158*; STAT3 activator: 79; STAT1 blocker: -63; APP 5'UTR act: 99; STAT3 inh: 28; NF-kB expr up: 4.7*; STAT1 act conf: 187*; NFkB act: 141*; STAT3 act STAT1c: 101

How did O=[N+]([O-])c1cc(-c2ccn[nH]2)ccc1Cl do in these assays?
STAT1 activator: 108; STAT3 activator: 96; STAT1 blocker: -9; APP 5'UTR act: -16; STAT3 inh: 4; NF-kB expr up: 1.1

How did N/C(=N\OC(=O)c1ccc(F)cc1)c1ccccc1 do in these assays?
STAT1 activator: 157*; STAT3 activator: 119; STAT1 blocker: -63; APP 5'UTR act: 94; STAT3 inh: -10; NF-kB expr up: 3.5*; STAT1 act conf: 196*; NFkB act: 128; STAT3 act STAT1c: 116*

Source: PubChem BioAssay (several laboratories)
